The source made the active and inactive calls. The rule behind the calls is not given here. A value given as a limit tells only on which side of the number the result lay.

A word on the EC50: it is the midpoint of the concentration-response curve. As a reminder, the CC50 is the concentration at which the toxic effect on the cells reaches its halfway point.

Series [1] deals with Human alphaherpesvirus 2. Nature of the series: Antiviral activity against HSV2 G infected in HEL assessed as inhibition of virus-induced cytopathicity after 3 days. It counts as functional, organism-based. The note with it: Human alphaherpesvirus 2, strain G, 72 h. Put shortly:
(§1)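 Confluent cell monolayers infected with 100 CCID50 of virus in the presence of test compound at 100, 20,... μM. Cytopathicity was scored once it was complete in untreated infected controls.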
In general terms: Cytopathic effects are the visible damage that an infection or toxin causes in cultured cells.

For series [2], the system named is Sindbis virus. Put plainly: Antiviral activity against Sindbis virus infected in african green monkey Vero assessed as inhibition of virus-induced cytopathicity after 3 days. It counts as functional, organism-based. Put shortly: as §1
In series [3] the test system is Influenza B virus. Nature of the series: Antiviral activity against Influenza B virus infected in MDCK assessed as inhibition of virus-induced cytopathicity after 3 days. The class given is functional, organism-based.
In series [4] the test system is Respiratory syncytial virus. Put plainly: Antiviral activity against Respiratory syncytial virus infected in human HeLa assessed as inhibition of virus-induced cytopathicity after 3 days. It counts as functional, organism-based. Put shortly:
as §1

For series [5], the system named is Influenza A virus. Nature of the series: Antiviral activity against Influenza A virus H3N2 infected in MDCK assessed as inhibition of virus-induced cytopathicity after 3 days. The class given is functional, organism-based.
Series [6] deals with Human alphaherpesvirus 1. Put plainly: Antiviral activity against HSV1 KOS infected in HEL assessed as inhibition of virus-induced cytopathicity after 3 days. It counts as functional, organism-based. The note with it: Human alphaherpesvirus 1, KOS, 72 h.
For series [7], the system named is Punta Toro virus. Put plainly: Antiviral activity against Punta Toro virus infected in african green monkey Vero assessed as inhibition of virus-induced cytopathicity after 3 days. It counts as functional, organism-based. The gist of the method:
as §1

Series [8] deals with Vesicular stomatitis virus. Nature of the series: Antiviral activity against Vesicular stomatitis virus infected in human HeLa assessed as inhibition of virus-induced cytopathicity after 3 days. It counts as functional, organism-based.
Series [9] has as its system Human alphaherpesvirus 3. Nature of the series: Antiviral activity against thymidine kinase-deficient VZV 07/1 infected in human HEL cells assessed as reduction of virus-induced cytopathogenicity after 3 days. The class given is functional, organism-based. The note with it: Human alphaherpesvirus 3, 07/1, HEL, 72 h.
Series [10] deals with Vesicular stomatitis virus. Nature of the series: Antiviral activity against Vesicular stomatitis virus infected in MDCK assessed as inhibition of virus-induced cytopathicity after 3 days. The class given is functional, organism-based.
The test system of series [11] is Mammalian orthoreovirus 1. Put plainly: Antiviral activity against Reovirus-1 infected in african green monkey Vero assessed as inhibition of virus-induced cytopathicity after 3 days. It counts as functional, organism-based. Put shortly: as §1
Series [12] has as its system Vaccinia virus. Put plainly: Antiviral activity against Vaccinia virus infected in HEL assessed as inhibition of virus-induced cytopathicity after 3 days. It counts as functional, organism-based. Conditions: Orthopoxvirus vaccinia, 72 h.
A short description of series [13]: Cytotoxicity against HEL after 3 days. The note with it: human, HEL cells. It counts as cell-based. Put shortly:
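HEL cells were seeded at 5×10^3 cells/well and allowed to grow for 24 h, then given medium with varying compound concentrations. After 3 days at 37 °C, cells were counted with a Coulter counter.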

Series [14] can be described thus: Cytotoxicity against HEL assessed as minimum compound concentration causes microscopically detectable alteration of cell morphology after 3 days. The note with it: human, HEL cells. The class given is cell-based.
Series [15] has as its system Human alphaherpesvirus 3. Nature of the series: Antiviral activity against VZV OKA expressing thymidine kinase infected in HEL cells assessed as inhibition of virus-induced cytopathogenicity after 3 days. The class given is functional, cell-based. The note with it: Human alphaherpesvirus 3, strain Oka vaccine, 72 h.
Series [16] concerns Human respirovirus 3. Put plainly: Antiviral activity against Parainfluenza-3 virus infected in african green monkey Vero assessed as inhibition of virus-induced cytopathicity after 3 days. It counts as functional, organism-based. The gist of the method: as §1
Series [17] deals with Human alphaherpesvirus 1. Put plainly: Antiviral activity against acyclovir-resistant thymidine kinase deficient HSV1 KOS infected in HEL assessed as inhibition of virus-induced cytopathicity after 3 days. The class given is functional, organism-based. Conditions: Human alphaherpesvirus 1, KOS, 72 h.
Series [18] concerns Influenza A virus. Nature of the series: Antiviral activity against Influenza A virus H1N1 infected in MDCK assessed as inhibition of virus-induced cytopathicity after 3 days. It counts as functional, organism-based.
Series [19] concerns Coxsackievirus B4. Put plainly: Antiviral activity against Coxsackievirus B4 infected in human HeLa assessed as inhibition of virus-induced cytopathicity after 3 days. It counts as functional, organism-based. Put shortly:
as §1

With `C=CCNc1ncnc2c1ncn2C/C=C/CP(=O)(OCOC(=O)C(C)(C)C)OCOC(=O)C(C)(C)C`, the EC50 in series [1], in [6], in [9], in series [12], in [15] and in series [17] was over 100 µM in each case. The outcome in series [2], in series [3], in series [4], in series [5], in series [7] and in series [8] was inactive. Further, the result in series [10], in series [11], in series [16], in [18] and in [19] was inactive. The compound further returned a CC50 at 72 h in series [13] of over 100 µM. For the same compound, in [14], the MCC at 72 h is over 100 µM.

Consider `Nc1ccn(C[C@@H](CO)OCP(=O)(O)O)c(=O)n1` [CIDOFOVIR], for which the EC50 in [1] stood at 1 µM; in series [6] it was 1.2 µM; in [12] it was 10 µM.

For the compound `CC(C)(C)C(=O)OCOP(=O)(C/C=C/Cn1cnc2c(Cl)nc(N)nc21)OCOC(=O)C(C)(C)C`, the EC50 in [1] was over 20 µM; in [6], over 20 µM; in series [9], 2.2 µM; in series [12] it was over 20 µM; in series [15], 4.4 µM; in [17], over 20 µM. The result in series [2], in [3], in series [4], in series [5], in series [7] and in series [8] was inactive. For the same compound, the outcome in [10], in series [11], in series [16], in series [18] and in [19] was inactive. Also, it took 5.4 µM to reach half-maximal cytotoxicity in series [13] (CC50 at 72 h). Besides, the MCC at 72 h in series [14] is over 100 µM.

With `CC(C)(C)C(=O)OCOP(=O)(C/C=C/Cn1cnc2c(=O)n3cc[nH]c3nc21)OCOC(=O)C(C)(C)C`, the 50% effective concentration (EC50) is over 100 µM in series [1]; over 100 µM in series [6]; 40.7 µM in [9]; over 100 µM in [12]; 17.3 µM in [15]; over 100 µM in series [17]. Moreover, the result in series [2], in [3], in [4], in [5], in series [7] and in [8] was inactive. In addition, the outcome in [10], in series [11], in series [16], in series [18] and in series [19] was inactive. In [14], the MCC at 72 h was over 100 µM.

`CC(C)(C)C(=O)OCOP(=O)(C/C=C/Cn1cnc2c(NC3CCCCC3)ncnc21)OCOC(=O)C(C)(C)C`: the EC50 is over 100 µM in series [1]; over 100 µM in [6]; over 20 µM in [9]; over 100 µM in series [12]; 20 µM in series [15]; over 100 µM in series [17]. Also, the result in [2], in series [3], in [4], in series [5], in series [7] and in series [8] was inactive. In addition, the result in series [10], in series [11], in series [16], in series [18] and in series [19] was inactive. Moreover, it took 11.4 µM to reach half-maximal cytotoxicity in series [13] (CC50 at 72 h). Moreover, the MCC at 72 h in [14] came to 100 µM.

Regarding `CC(C)(C)C(=O)OCOP(=O)(C/C=C/Cn1cnc2c(=O)[nH]cnc21)OCOC(=O)C(C)(C)C`, the concentration giving a half-maximal response (EC50) in series [1] was over 100 µM; in series [6], over 100 µM; in series [9], over 20 µM; in series [12], over 100 µM; in [15] it was over 100 µM; in [17], over 100 µM. Also, the outcome in series [2], in [3], in series [4], in series [5], in [7] and in [8] was inactive. Further, the outcome in series [10], in series [11], in [16], in [18] and in series [19] was inactive. Moreover, in [13], the CC50 at 72 h amounted to 51.9 µM. Further, the MCC at 72 h in series [14] is over 100 µM.

On to `CC(C)(C)C(=O)OCOP(=O)(C/C=C/Cn1cnc2c(NC3CC3)nc(N)nc21)OCOC(=O)C(C)(C)C`, for which the EC50 in series [1] was determined as 7.2 µM; in series [6] it was 16.3 µM; in series [9], 0.8 µM; in series [12], 20 µM; in series [15] it was 0.8 µM; in [17] it was 16.3 µM. Moreover, the result in series [2], in [3], in series [4], in series [5], in [7] and in series [8] was inactive. Besides, the result in series [10], in [11], in [16], in series [18] and in series [19] was inactive. The compound also came in with a CC50 at 72 h in series [13] of 2.3 µM. In addition, the MCC at 72 h in [14] is over 100 µM.

In the case of `CC(C)(C)C(=O)OCOP(=O)(C/C=C/Cn1cnc2c(Cl)ncnc21)OCOC(=O)C(C)(C)C`, the EC50 in series [1], in [6], in series [9], in series [12], in series [15] and in series [17] was over 20 µM in each case. For the same compound, the outcome in [2], in series [3], in [4], in [5], in series [7] and in series [8] was inactive. For the same compound, the outcome in series [10], in series [11], in series [16], in series [18] and in series [19] was inactive. The midpoint of cytotoxicity in [13], the CC50 at 72 h, lay at 10.5 µM. The MCC at 72 h in [14] was found to be 100 µM.

Turning to `CCCCNc1ncnc2c1ncn2C/C=C/CP(=O)(OCOC(=O)C(C)(C)C)OCOC(=O)C(C)(C)C`, the EC50 is over 100 µM in series [1]; over 100 µM in [6]; over 100 µM in series [9]; over 100 µM in series [12]; 100 µM in series [15]; over 100 µM in series [17]. Besides, the result in series [2], in series [3], in series [4], in [5], in [7] and in series [8] was inactive. In addition, the result in series [10], in series [11], in [16], in series [18] and in [19] was inactive. This compound also yielded a CC50 at 72 h in series [13] of 37.2 µM. Further, in series [14], the MCC at 72 h was over 100 µM.

As for `Nc1nc2c(ncn2COCCO)c(=O)[nH]1` [ACYCLOVIR], the EC50 in [12] was over 250 µM. The compound also yielded a CC50 at 72 h in series [13] of 134 µM. Also, the MCC at 72 h in [14] was over 100 µM.

Turning to `O=c1[nH]c(=O)n([C@H]2C[C@H](O)[C@@H](CO)O2)cc1/C=C/Br` [BRIVUDINE], the EC50 was determined as 50 µM in [1], 0.08 µM in [6] and 5 µM in [12]. Further, the MCC at 72 h in series [14] is over 100 µM.
